Here are results for 15 compounds from ChEMBL document CHEMBL1154595, “Discovery of selective nonpeptidergic neuropeptide FF2 receptor agonists” (J Med Chem, 2009).

SMILES strings stand for the structures. Activity calls are given as the source filed them.

For series [1], the target named is T1, Neuropeptide FF receptor 2 (Homo sapiens, UniProt Q9Y5X5). The series can be described thus: Agonist activity at human NPFF2 receptor expressed in cells assessed as beta-galactosidase levels at […] after 5 days. Type of series: functional, cell-based.
T1 sequence (Q9Y5X5 whole entry): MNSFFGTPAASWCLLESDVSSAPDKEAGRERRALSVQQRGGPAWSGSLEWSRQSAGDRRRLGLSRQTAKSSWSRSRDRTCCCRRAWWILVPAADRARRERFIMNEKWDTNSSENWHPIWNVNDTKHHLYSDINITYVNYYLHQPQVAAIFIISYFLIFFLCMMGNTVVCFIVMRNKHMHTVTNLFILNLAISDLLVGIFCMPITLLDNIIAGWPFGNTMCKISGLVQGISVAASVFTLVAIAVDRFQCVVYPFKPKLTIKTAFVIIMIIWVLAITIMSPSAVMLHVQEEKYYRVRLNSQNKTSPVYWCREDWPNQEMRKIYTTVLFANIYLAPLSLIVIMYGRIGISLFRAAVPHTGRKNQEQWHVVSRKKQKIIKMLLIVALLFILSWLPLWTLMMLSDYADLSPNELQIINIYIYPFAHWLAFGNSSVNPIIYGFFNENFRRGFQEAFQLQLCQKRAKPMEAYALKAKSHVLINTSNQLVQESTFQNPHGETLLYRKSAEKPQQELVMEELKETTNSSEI
Series [2] addresses T2, Neuropeptide FF receptor 1 (Homo sapiens, UniProt Q9GZQ6). Kind of series: Agonist activity at human NPFF1 receptor expressed in cells assessed as beta-galactosidase levels at […] after 5 days. Type of series: functional, cell-based.
Series [3] has as its target T1, Neuropeptide FF receptor 2. Kind of series: Agonist activity at human NPFF2 receptor expressed in cells assessed as beta-galactosidase levels after 5 days. It is filed as functional, cell-based. The method, boiled down: (§1)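 Functional R-SAT assay at human NPFF1 and NPFF2 receptors in agonist mode. Dose-response curves were built from seven concentrations, each tested in triplicate. Values are mean ± SEM of at least three independent experiments.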

Series [4] deals with T2, Neuropeptide FF receptor 1. Kind of series: Agonist activity at human NPFF1 receptor expressed in cells assessed as beta-galactosidase levels after 5 days. Type of series: functional, cell-based. The method in brief: as §1
Series [5] deals with T2, Neuropeptide FF receptor 1. The series can be described thus: Antagonist activity at human NPFF1 receptor expressed in HEK293T cells assessed as inhibition of PGE2-induced cAMP release. Type of series: functional, cell-based. The conditions noted are these: HEK-293T.
For series [6], the system named is Rattus norvegicus. Kind of series: Antiinflammatory activity in ip dosed Sprague-Dawley rat assessed as inhibition of carrageenan-induced thermal hypersensitivity by hotplate test. It is filed as functional, organism-based. The method in brief:
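Acute inflammatory pain was produced in rats by carrageenan. Thermal hypersensitivity was measured by hot plate test on a metal plate held at 52 °C.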

In series [7] the test system is Rattus norvegicus. Kind of series: Antiinflammatory activity in ip dosed Sprague-Dawley rat assessed as inhibition of carrageenan-induced paw edema. Type of series: functional, organism-based.
Series [8] concerns Rattus norvegicus. Kind of series: Antiallodynic activity in Sprague-Dawley rat Kim-Chung model of neuropathic pain assessed mechanical-stimuli induced paw withdrawal threshold at 10 mg/kg. It is filed as functional, organism-based. Also noted: dose 10 mg/kg. The method in brief:
(§2)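 Rats underwent spinal nerve ligation (SNL), with sham-operated rats also used. Tactile allodynia was defined as a significant reduction in paw withdrawal threshold to mechanical stimuli.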

Series [9] is described as follows: Activity at alpha-adrenergic receptor.
The test system of series [10] is Rattus norvegicus. The series can be described thus: Antiallodynic activity in Sprague-Dawley rat Kim-Chung model of neuropathic pain assessed mechanical-stimuli induced paw withdrawal threshold at 30 mg/kg. Type of series: functional, organism-based. Also noted: dose 30 mg/kg. The method in brief:
as §2

Series [11] concerns the target T1, Neuropeptide FF receptor 2. The series can be described thus: Agonist activity at human NPFF2 receptor expressed in HEK293T cells assessed as inhibition of PGE2-induced cAMP release. The conditions noted are these: HEK-293T.
In series [12] the target is T2, Neuropeptide FF receptor 1. The series can be described thus: Agonist activity at human NPFF1 receptor expressed in HEK293T cells assessed as inhibition of PGE2-induced cAMP release. Also noted: Activity: scale not given: the % may be the effect or the level left. The settings on record: HEK-293T.
For series [13], the species on record is Rattus norvegicus. The series can be described thus: Antiallodynic activity in Sprague-Dawley rat Kim-Chung model of neuropathic pain assessed mechanical-stimuli induced paw withdrawal threshold. Type of series: functional, organism-based. The method, boiled down:
as §2

For series [14], the species on record is Rattus norvegicus. The series can be described thus: Antiallodynic activity in Sprague-Dawley rat Kim-Chung model of neuropathic pain assessed mechanical-stimuli induced paw withdrawal threshold in presence of […]-antagonist dansyl-PQR-amide. Type of series: functional, organism-based. The method, boiled down:
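Rats with spinal nerve ligation, plus sham-operated rats. Tactile allodynia was scored as a significant reduction in paw withdrawal threshold. The selective NPFF1 antagonist dansylPQRamide was given at 30 mg/kg ip alongside the test agonist, with systemic dosing.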

A short description of series [15]: Clearance in human liver microsomes. It is filed as ADME, Microsome. The method, boiled down:
(§3)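 Stability was measured in human and in rat liver microsomes. Clearance is reported in μL/(min·mg) and related to liver blood flow.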
Background: Microsomes from liver hold many membrane-bound enzymes, among them those of drug oxidation.

A short description of series [16]: Clearance in rat liver microsomes. It is filed as ADME, Microsome. The method in brief:
as §3

Series [17] in a line: Oral bioavailability in Sprague-Dawley rat. It is filed as ADME, organism-based. The conditions noted are these: in vivo.
A short description of series [18]: Half life in Sprague-Dawley rat. It is filed as ADME, organism-based. The settings on record: in vivo.
Series [19] is described as follows: Dissociation constant, pKa of the compound. It is filed as physicochemical.
The nature of series [20]: Distribution coefficient, log D of the compound. It is filed as physicochemical. The settings on record: octanol/water.
The nature of series [21]: Lipophilicity, log P of the compound. The settings on record: octanol/water. It is filed as physicochemical.

T2 sequence (Q9GZQ6 whole entry): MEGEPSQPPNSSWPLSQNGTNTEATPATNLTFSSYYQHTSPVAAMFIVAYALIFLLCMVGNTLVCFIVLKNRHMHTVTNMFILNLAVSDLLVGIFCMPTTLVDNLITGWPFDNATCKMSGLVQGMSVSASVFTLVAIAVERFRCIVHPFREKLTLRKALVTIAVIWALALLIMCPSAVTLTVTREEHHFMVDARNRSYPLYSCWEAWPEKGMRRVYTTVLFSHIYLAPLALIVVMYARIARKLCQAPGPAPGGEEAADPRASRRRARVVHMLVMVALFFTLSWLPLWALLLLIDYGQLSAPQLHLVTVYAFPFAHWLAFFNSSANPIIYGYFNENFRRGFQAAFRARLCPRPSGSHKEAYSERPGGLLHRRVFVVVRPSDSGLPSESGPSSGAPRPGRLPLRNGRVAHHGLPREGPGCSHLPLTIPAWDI

Consider `N=C(N)N/N=C/c1ccc(Br)c(Br)c1`, for which the Efficacy in [1] came out at 90%. Besides, the Efficacy result in [2] was “inactive”.

On to `Cn1c(/C=N/NC(=N)N)ccc1-c1ccccc1C(F)(F)F`, for which the EC50 – broadly, the concentration giving half of the maximal effect – was 126 nM in series [3] and 316 nM in [4]. Moreover, the results for the Efficacy in series [1] and in series [2] were 72% and 36%, respectively.

For `C/C(=N\NC(=N)N)c1ccc(Cl)c(C(F)(F)F)c1`, the EC50 in [3] is 398 nM. In [1], the Efficacy turned out to be 66%. For the same compound, the Efficacy result in [2] was “inactive”.

For the compound `N=C(N)N/N=C/c1ccc(Cl)c(Cl)c1`, the figures for the Efficacy in series [1] and in series [2] were 68% and 18%, respectively. Further, the result (in series [5]; in the series on Rattus norvegicus [7]; in series [9]) was inactive. For the same compound, the Activity entry with Rattus norvegicus [6] was “Dose-dependent effect”. In addition, the result with Rattus norvegicus [8] was Active.

For the compound `N=C(N)N/N=C(\c1ccccc1)c1ccc(Cl)c(Cl)c1`, the EC50 in [3] and in series [4] was 794 nM in each case. Further, the Efficacy in series [1] was determined as 63%; in [2] it was 46%.

`N=C(N)N/N=C/c1ccc(Cl)c(C(F)(F)F)c1`: the results for the Efficacy in series [1], in [2] and in series [11] were 114%, 46% and 89%, respectively. Besides, in [4], the EC50 was above 3160 nM. In addition, the figures for the Activity entry (in the series with Rattus norvegicus [6]; in series [12]) were “Dose-dependent effect” and 42%, respectively. For the same compound, the outcome in the series on Rattus norvegicus [7] was inactive. In addition, the outcome in the series on Rattus norvegicus [10] was Active.

As for `N=C(N)N/N=C/c1ccc(-c2ccccc2C(F)(F)F)o1`, the EC50 in series [3] was 100 nM; in [4] it was 39.8 nM. Also, the Efficacy in series [1] is 73%; in series [2], 55%; in series [11], 114%; in series [12], 93%. The result in the series listed under Rattus norvegicus [13] was inactive.

With `N=C(N)N/N=C/c1c(Cl)cccc1Cl`, the outcome in [1] and in series [2] was inactive.

Regarding `C/C(=N\N=C(N)N)c1ccc(Cl)c(Cl)c1`, the EC50 in [3] was 501 nM. Further, the Efficacy in series [1] worked out at 64%. In addition, the Efficacy result in series [2] is “inactive”.

Turning to `CCCCCNC(=N)N/N=C/c1c[nH]c2ccc(OC)cc12`, the result in series [1] and in series [2] was inactive.

With `CN(C)c1cccc2c(S(=O)(=O)N3CCC[C@H]3C(=O)N[C@@H](CCC(N)=O)C(=O)N[C@@H](CCCNC(=N)N)C(N)=O)cccc12`, the result in the series filed under Rattus norvegicus [14] was Active.

Take `N=C(N)N/N=C/c1ccc(-c2ccccc2C(F)(F)F)s1`: the EC50 in series [3] was 158 nM; in [4] it was 126 nM. The figures for the Efficacy in series [1] and in [2] were 55% and 44%, respectively.

Take `Cc1ccccc1-c1ccc(/C=N/NC(=N)N)o1`: the results for the EC50 in series [3] and in series [4] were 100 nM and 79.4 nM, respectively. Further, the Efficacy was 90% in [1] and 55% in series [2].

As for `NC(N)=N/N=C/c1ccc(Cl)c(Cl)c1`, the EC50 in series [3] is 1000 nM. Further, the microsomal CLint (commonly a measure of how fast metabolising enzymes remove a compound, apart from limits set by blood flow) is 26 µL/min/mg in series [15] and 18 µL/min/mg in series [16]. The bioavailability (commonly the share of a dose that reaches the circulation, judged against a reference dose that is usually intravenous) in series [17] came out at 43%. Also, the half-life (commonly the time needed for the level to fall by half in the phase considered) in series [18] was 2.5 h. For the same compound, in [19], the pKa (as a rule, the pH at which an ionisable group is half protonated) was 8.4. For the same compound, in series [20], the logD (as a rule, the decadic logarithm of the distribution of all forms, ionised or not, between an organic phase and buffer at a given pH) worked out at 1.8. Besides, the logP – broadly, the decadic logarithm of the partition coefficient of the neutral form, usually between octanol and water – in [21] came out at 2.8.

Take `CC(C)c1ccccc1-c1ccc(/C=N/NC(=N)N)o1`: the EC50 in series [3] is 200 nM; in series [4], 158 nM. Also, the results for the Efficacy in series [1] and in series [2] were 70% and 62%, respectively.
